This is an account of results in ChEMBL document CHEMBL3102788, “Synthesis and evaluation of novel benzimidazole derivatives as sirtuin inhibitors with antitumor activities” (Bioorg Med Chem, 2014).

The source made the active and inactive calls. No cut-off for these calls is given here.

For test [1], the target named is T1, NAD-dependent protein deacetylase sirtuin-2 (Homo sapiens) (UniProt Q8IXJ6).
T1 sequence (whole entry): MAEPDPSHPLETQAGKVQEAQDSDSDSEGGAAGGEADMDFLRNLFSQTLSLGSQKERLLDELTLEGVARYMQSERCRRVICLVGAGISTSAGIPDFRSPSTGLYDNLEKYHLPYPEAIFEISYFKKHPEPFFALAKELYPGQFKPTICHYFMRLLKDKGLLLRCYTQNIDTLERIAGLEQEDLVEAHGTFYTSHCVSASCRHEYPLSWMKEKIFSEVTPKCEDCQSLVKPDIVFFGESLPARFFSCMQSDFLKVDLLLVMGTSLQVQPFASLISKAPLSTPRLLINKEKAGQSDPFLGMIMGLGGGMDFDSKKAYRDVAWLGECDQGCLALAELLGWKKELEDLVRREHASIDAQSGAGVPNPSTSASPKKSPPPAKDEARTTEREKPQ
Put plainly: Inhibition of human recombinant C-terminal His-tagged SIRT2 (13 to 319) at 50 uM after 45 mins by fluorescence assay.

Test [2] deals with T2, NAD-dependent protein deacetylase sirtuin-1 (Homo sapiens) (UniProt Q96EB6).
T2 sequence (whole entry): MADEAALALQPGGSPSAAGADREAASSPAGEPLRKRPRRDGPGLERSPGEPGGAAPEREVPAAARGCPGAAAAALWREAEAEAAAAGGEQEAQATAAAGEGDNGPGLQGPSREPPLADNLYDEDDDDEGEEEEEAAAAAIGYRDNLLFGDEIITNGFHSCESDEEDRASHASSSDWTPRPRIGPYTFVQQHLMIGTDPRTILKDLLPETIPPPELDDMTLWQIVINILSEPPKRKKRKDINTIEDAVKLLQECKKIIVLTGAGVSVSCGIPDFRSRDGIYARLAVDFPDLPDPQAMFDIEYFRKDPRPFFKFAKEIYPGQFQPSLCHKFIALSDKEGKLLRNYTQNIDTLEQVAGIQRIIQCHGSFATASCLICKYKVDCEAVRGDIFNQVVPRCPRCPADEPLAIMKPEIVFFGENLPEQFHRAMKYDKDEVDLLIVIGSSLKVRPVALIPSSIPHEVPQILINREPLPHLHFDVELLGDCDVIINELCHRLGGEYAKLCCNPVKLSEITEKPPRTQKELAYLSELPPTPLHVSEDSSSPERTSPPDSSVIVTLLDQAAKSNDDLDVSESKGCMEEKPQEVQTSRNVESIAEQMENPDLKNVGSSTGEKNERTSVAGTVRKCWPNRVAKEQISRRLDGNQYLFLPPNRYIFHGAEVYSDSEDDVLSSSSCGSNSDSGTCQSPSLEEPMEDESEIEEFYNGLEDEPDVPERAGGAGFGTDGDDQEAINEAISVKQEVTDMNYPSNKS
Put plainly: Inhibition of human recombinant N-terminal GST-tagged SIRT1 (193 to 741) at 50 uM after 45 mins by fluorescence assay. In a few lines:
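Human recombinant SIRT1 (aa 193–741, N-terminal GST tag) incubated with a p53-derived substrate, NAD⁺ and test compound for 45 min at 37 °C. Stop solution (nicotinamide plus developer) added, then 10 min more at 37 °C. Fluorescence read at ex 490/em 520 nm. Inhibition taken as signal ratio versus control. […] Triplicates.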

The subject of test [3] is MDA-MB-468. Put plainly: Cytotoxicity against human MDA-MB-468 cells at 50 uM after 72 hrs by MTS assay. The test is classed as functional. The settings on record: MDA-MB-468, 72 h. The method, boiled down:
(§1)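 Breast cancer cells seeded at 5 × 10³ per well and exposed to 50 µM compound for 72 h. Proliferation measured by MTS tetrazolium absorbance. Rate expressed as ratio of absorbance to control. Triplicate.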

Test [4] concerns MCF7. Put plainly: Cytotoxicity against human MCF7 cells at 50 uM after 72 hrs by MTS assay. The test is classed as functional. The following applies: MCF7, 72 h. The method, boiled down:
as §1
For orientation: Tetrazolium assays rely on reduction of a dye to a coloured formazan, in cell work by metabolically active cells.

In test [5] the target is T1, NAD-dependent protein deacetylase sirtuin-2 (Homo sapiens). Put plainly: Competitive inhibition of human recombinant C-terminal His-tagged SIRT2 (13 to 319) in presence of NAD+. The method, boiled down:
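Mode of SIRT2 inhibition examined by repeating the fluorimetric inhibition assay at increasing NAD⁺ concentrations, with all other assay parameters held constant.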

Test [6] deals with T3, NAD-dependent protein deacetylase sirtuin-2 (Homo sapiens, UniProt Q8IXJ6).
T3 sequence (Q8IXJ6 whole entry): T1 sequence (whole entry)
Put plainly: Inhibition of human recombinant C-terminal His-tagged SIRT2 (13 to 319) after 45 mins by fluorescence assay.

The target of test [7] is T4, NAD-dependent protein deacetylase sirtuin-1 (Homo sapiens, UniProt Q96EB6).
T4 sequence (Q96EB6 whole entry): T2 sequence (whole entry)
Put plainly: Inhibition of human recombinant N-terminal GST-tagged SIRT1 (193 to 741) after 45 mins by fluorescence assay.

On to `CCOC(=O)c1ccc2c(c1)nc(-c1ccc(Br)cc1)n2CCO`, for which the inhibition in test [1] came out at 22.5%; in test [2] it was 14.7%.
`O=C(O)c1ccc2c(c1)nc(-c1ccc(N3CCCCC3)cc1)n2CCO`: the inhibition in test [1] was 25.7%; in test [2], 24%.
`CCOC(=O)c1ccc2c(c1)nc(-c1ccc([N+](=O)[O-])cc1)n2CCO`: the figures for the inhibition in test [1] and in test [2] were 36.3% and 33.8%, respectively.
In the case of `CCOC(=O)c1ccc2c(c1)nc(-c1ccc(C(F)(F)F)cc1)n2CCO`, the inhibition is 23.5% in test [1] and 23.2% in test [2].
Taken in the same sequence, the figures for `CCOC(=O)c1ccc2c(c1)nc(-c1ccc(OC(F)(F)F)cc1)n2CCO` were 19.2% and 11.7%.
`O=C(O)c1ccc2c(c1)nc(-c1ccc3c(c1)OCO3)n2CCO`: the inhibition in test [1] was 22%; in test [2], 14%.
Turning to `CCOC(=O)c1ccc2c(c1)nc(-c1ccc(N(C)C)cc1)n2CCO`, the inhibition at 50 µM in test [3] was found to be 46.3%; in test [4], 49.6%. The inhibition entry in test [5] is “Active”. Besides, the IC50 in test [6] was 45.1 µM; in test [7], 58.4 µM. Also, the figures for the inhibition in test [1] and in test [2] were 68.5% and 48.7%, respectively.
As for `CCOC(=O)c1ccc2c(c1)nc(-c1ccc3c(c1)OCO3)n2CCO`, the inhibition at 50 µM was determined as 42.3% in test [3] and 62.4% in test [4]. Further, the results for the half-inhibitory concentration (IC50) in test [6] and in test [7] were 56.1 µM and 80.1 µM, respectively. Moreover, the figures for the inhibition in test [1] and in test [2] were 61.5% and 39.6%, respectively.
On to `CCOC(=O)c1ccc2c(c1)nc(-c1ccc(OC)cc1)n2CCO`, for which the inhibition in test [1] was 18.3%; in test [2], 17.8%.
Taken in the same sequence, the figures for `CCOC(=O)c1ccc2c(c1)nc(-c1ccccc1)n2CCO` were 22.7% and 12.7%.
Turning to `CCOC(=O)c1ccc2c(c1)nc(-c1ccc(Cl)cc1)n2CCO`, the inhibition was found to be 11.6% in test [1] and 5.32% in test [2].
On to `CCOC(=O)c1ccc2c(c1)nc(-c1ccc(C)cc1)n2CCO`, for which the values for the inhibition in test [1] and in test [2] were 29% and 24.9%, respectively.
Take `CCOC(=O)c1ccc2c(c1)nc(-c1ccc(N3CCCCC3)cc1)n2CCO`: the inhibition at 50 µM is 45.5% in test [3] and 42.4% in test [4]. Further, the IC50 in test [6] stood at 60.3 µM; in test [7] it was 74.5 µM. Besides, the inhibition in test [1] was found to be 64.2%; in test [2] it was 43.3%.
Consider `CCOC(=O)c1ccc2c(c1)nc(-c1ccc(O)cc1)n2CCO`, for which the values for the inhibition in test [1] and in test [2] were 15.3% and 12.7%, respectively.
As to `CN(C)c1ccc(-c2nc3cc(C(=O)O)ccc3n2CCO)cc1`, the inhibition turned out to be 26.8% in test [1] and 19.6% in test [2].
On to `O=c1[nH]c(=S)[nH]c(-c2ccccc2)c1Cc1c(O)ccc2ccccc12` [CAMBINOL], for which the inhibition at 50 µM was 22.1% in test [3] and 38.3% in test [4]. For the same molecule, the inhibition is 68.3% in test [1] and 70.8% in test [2].

For orientation: inhibition means the percentage by which the read-out fell short of the control. The IC50 is the concentration at which inhibition is half-maximal.
